Experiment [1] has as its system Cavia porcellus. The experiment is described as follows: Inhibition of leukotriene D4 induced bronchoconstriction in anesthetized guinea pigs after intravenous administration at a dose of 10 mg/kg. Type of experiment: functional. The method, boiled down:
(§1)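 Male Hartley guinea pigs, 400–600 g, urethane 2 g/kg ip, jugular cannula, propranolol 0.1 mg/kg iv 5 min before challenge, succinylcholine 1.2 mg/kg iv, ventilated. Vehicle or drug iv 30 s before LTD4 25 µg/kg iv; tracheal pressure change.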

Experiment [2] deals with Cysteinyl leukotriene receptor (Cavia porcellus). Description: Inhibitory activity to block binding of [3H]leukotriene D4 to LTD4 receptor sites in homogenized guinea pig lung.
In experiment [3] the test system is Cavia porcellus. The experiment is described as follows: (§2) Inhibition of leukotriene D4 induced bronchoconstriction in anesthetized guinea pigs after aerosol administration as 1% solution. Type of experiment: functional. The method, boiled down:
(§3)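 Guinea pigs given propranolol 0.1 mg/kg iv 5 min before 5-min ultrasonic nebulizer exposure to aqueous, NaOH-neutralized drug (% w/v) or distilled water, breathing spontaneously. LTD4 50 µg/kg iv 30 s after exposure; tracheal pressure change.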

In experiment [4] the test system is Cysteinyl leukotriene receptor (Cavia porcellus). Description: Inhibitory activity to block binding of [3H]leukotriene D4 to LTD4 receptor sites in homogenized guinea pig lung at 10 uM.
Experiment [5] deals with Cavia porcellus. The description is as §2. Type of experiment: functional, organism-based. The method, boiled down: as §3
In experiment [6] the test system is Cysteinyl leukotriene receptor (Cavia porcellus). The experiment is described as follows: Inhibitory activity to block binding of [3H]leukotriene D4 to Cysteinyl leukotriene D4 receptor sites in homogenized guinea pig lung at 10 uM.
The subject of experiment [7] is Cavia porcellus. Description: Inhibition of leukotriene D4 induced bronchoconstriction in anesthetized guinea pigs after intravenous administration. It is filed as functional. The conditions noted are these: read-out: ID50 (the source's name). A digest of the protocol:
as §1

The results in this text go back to ChEMBL document CHEMBL1124636, “3,4-Dihydro-2H-1-benzopyran-2-carboxylic acids and related compounds as leukotriene antagonists” (J Med Chem, 1989).

SMILES strings stand for the structures.

A word on the inhibition in vivo: it is the relative decrease from the control value, in per cent. Read a high inhibition in vivo as a strong effect. One may read the Inhibition as the change of the read-out against control, counted positive when it falls. The low end stands for a weak effect, the high end for a strong effect. The term inhibition denotes the percentage by which the read-out fell short of the control.

The compound `CCCc1c(OCCCCCOc2cc3c(cc2C(C)=O)CCC(CCC(=O)O)O3)ccc(C(C)=O)c1O` (stereo not given) returned an inhibition in vivo at 10 mg/kg in experiment [1] of 86%. Moreover, the ED50 in experiment [1] (read-out: ID50 (the source's name)) worked out at 5 mg/kg. Besides, in experiment [2], the IC50 stood at 2 µM. The compound further displayed an Inhibition in experiment [3] of 31%. The compound also returned an inhibition in experiment [4] of 94%.
On to `CCCc1c(OCCCCCOc2cc3c(cc2C(C)=O)CCC2(CCC(C(=O)O)CC2)O3)ccc(C(C)=O)c1O` (stereo not given), for which the IC50 stood at 0.08 % conc in experiment [5] and 4 µM in experiment [2]. For the same compound, in experiment [1], the inhibition in vivo at 10 mg/kg was 32%. In experiment [3], this compound had an Inhibition of 83%. The same compound yielded an inhibition in experiment [4] of 81%.
With `CCCc1c(OCCC(C)(C)CCOc2cc3c(cc2C(C)=O)CCC(C(=O)O)O3)ccc(C(C)=O)c1O` (stereo not given), testing at 10 mg/kg in experiment [1] gave an inhibition in vivo of 15%. Moreover, the IC50 in experiment [2] turned out to be 7 µM. For the same compound, the Inhibition in experiment [3] came to 23%. The inhibition in experiment [4] was 68%.
With `CCCc1c(OCc2ccccc2CCOc2cc3c(cc2C(C)=O)CCC(C(=O)O)O3)ccc(C(C)=O)c1O` (stereo not given), the inhibition in vivo at 10 mg/kg in experiment [1] stood at 24%. Further, the inhibition in experiment [6] was determined as 26%. For the same compound, the Inhibition in experiment [3] is given as 12%.
For the compound `COc1cc(C(=O)NS(=O)(=O)c2ccccc2)ccc1Cn1ncc2ccc(NC(=O)OC3CCCC3)cc21` [ICI-198615], the IC50 was 0.006 % conc in experiment [5] and 0.001 µM in experiment [2]. This compound also came in with an inhibition in vivo at 10 mg/kg in experiment [1] of 100%. In experiment [3], this compound registered an Inhibition of 99%. The compound also displayed an inhibition in experiment [4] of 98%. The ED50 in experiment [7] was found to be 0.03 mg/kg.
The compound `CCCc1c(OCCCCCOc2cc3c(cc2[N+](=O)[O-])CCC(C(=O)O)O3)ccc(C(C)=O)c1O` (stereo not given) showed an inhibition in vivo at 10 mg/kg in experiment [1] of 18%. Further, the Inhibition in experiment [3] came out at 0%. Further, the inhibition in experiment [4] came out at 48%.
In turn, `CCCc1c(OCCCCCOc2cc3c(cc2C(=O)CC)CCC(C(=O)O)O3)ccc(C(C)=O)c1O` (stereo not given) came in with an IC50 in experiment [5] of 0.3 % conc. Further, at 10 mg/kg the inhibition in vivo in experiment [1] was 7%. Also, the inhibition in experiment [6] came out at 52%. The Inhibition in experiment [3] came out at 60%.
Regarding `CCCc1c(OCCOCCOc2cc3c(cc2C(C)=O)CCC(C(=O)O)O3)ccc(C(C)=O)c1O` (stereo not given), in experiment [1], at 10 mg/kg the inhibition in vivo was 50%. The inhibition in experiment [6] worked out at 8%. In experiment [3], this compound displayed an Inhibition of 31%. Further, in experiment [7], the ED50 stood at 10 mg/kg.
On to `CCCc1c(OCCCCCOc2cc(OCC(=O)O)ccc2C(C)=O)ccc(C(C)=O)c1O`, for which the IC50 in experiment [5] was found to be 1 % conc; in experiment [2], 5 µM. Besides, the inhibition in vivo at 10 mg/kg in experiment [1] came to 20%. The compound further displayed an Inhibition in experiment [3] of 46%. The compound further showed an inhibition in experiment [4] of 65%.
Turning to `CCCc1c(OCCCCCOc2cc3c(cc2C(C)=O)CCC(C)(C(=O)O)O3)ccc(C(C)=O)c1O` (stereo not given), the IC50 in experiment [5] came to 0.2 % conc; in experiment [2] it was 6 µM. Besides, the inhibition in vivo at 10 mg/kg in experiment [1] was found to be 50%. The compound further had an Inhibition in experiment [3] of 85%. For the same compound, the inhibition in experiment [4] is 64%. Further, the ED50 in experiment [7] worked out at 10 mg/kg.
On to `CCCc1c(OCCCCOc2cc3c(cc2C(C)=O)CCC(C(=O)O)O3)ccc(C(C)=O)c1O` (stereo not given), for which testing at 10 mg/kg in experiment [1] gave an inhibition in vivo of 36%. This compound showed an inhibition in experiment [6] of 26%. The Inhibition in experiment [3] is recorded as 37%.
Consider `CCCc1c(OCCCCCOc2ccc3c(c2C(C)=O)OC(C(=O)O)CC3)ccc(C(C)=O)c1O` (stereo not given), for which the inhibition in vivo at 10 mg/kg in experiment [1] amounted to 19%. In experiment [2], this compound came in with an IC50 of 5 µM. In experiment [3], this compound had an Inhibition of 1%. In experiment [4], this compound gave an inhibition of 72%.
In turn, `CCCc1c(OCCCS(=O)(=O)c2ccc(C(=O)CCC(=O)O)cc2)ccc(C(C)=O)c1O` [L-648051] came in with an IC50 in experiment [5] of 0.7 % conc. In experiment [1], the inhibition in vivo at 10 mg/kg was determined as 73%. The inhibition in experiment [6] turned out to be 0%. In experiment [3], this compound showed an Inhibition of 70%. Further, in experiment [7], the ED50 was 6 mg/kg.
`CCCc1c(OCCCCCOc2cc3c(cc2Cl)CCC(C(=O)O)O3)ccc(C(C)=O)c1O` (stereo not given) returned an inhibition in vivo at 10 mg/kg in experiment [1] of 16%. The compound also yielded an Inhibition in experiment [3] of 0%. Besides, the inhibition in experiment [4] turned out to be 45%.
`CCCc1c(OCCCOc2cc(NC(=O)c3nn[nH]n3)c(C)cc2Cl)ccc(C(C)=O)c1O` [CGP-35949]: in experiment [1], the inhibition in vivo at 10 mg/kg came to 49%. This compound registered an IC50 in experiment [2] of 1 µM. In addition, in experiment [4], the inhibition turned out to be 94%.
Consider `CCCc1c(OCCCCCOc2ccc3c(c2)OC(C(=O)O)CC3)ccc(C(C)=O)c1O` (stereo not given), for which the IC50 in experiment [5] is reported as 1 % conc. The same compound showed an inhibition in vivo at 10 mg/kg in experiment [1] of 0%. In addition, the inhibition in experiment [6] came out at 11%. Also, the Inhibition in experiment [3] is on record as 50%.
Turning to `CC(=O)c1ccc(OCCCCCOc2cc3c(cc2C(C)=O)CCC(C(=O)O)O3)cc1O` (stereo not given), the inhibition in vivo at 10 mg/kg in experiment [1] stood at 85%. The same compound came in with an Inhibition in experiment [3] of 0%. The same compound returned an inhibition in experiment [4] of 0%. Besides, the ED50 in experiment [7] is 5 mg/kg.
In experiment [1], `CCCc1c(OCCCSc2ccc([C@@H](O)[C@H](C)CC(=O)O)cc2)ccc(C(C)=O)c1O` [L-649923] returned an inhibition in vivo at 10 mg/kg of 72%. Also, the ED50 in experiment [7] was found to be 6 mg/kg.
For the compound `CCCc1c(OCCCCCOc2cc3c(cc2Br)CCC(C(=O)O)O3)ccc(C(C)=O)c1O` (stereo not given), the inhibition in vivo at 10 mg/kg in experiment [1] came out at 13%. The compound also displayed an inhibition in experiment [6] of 57%. In addition, in experiment [3], the Inhibition is listed as 0%.
`CCCc1c(OCCCCc2nnn[nH]2)ccc(C(C)=O)c1O` [TOMELUKAST] gave an IC50 in experiment [5] of 0.4 % conc. For the same compound, in experiment [1], at 10 mg/kg the inhibition in vivo was 77%. In experiment [3], this compound came in with an Inhibition of 62%. Moreover, in experiment [7], the ED50 came out at 5 mg/kg.
In experiment [1], `CCCc1c(O)c(C(C)=O)cc(Cl)c1OCCCCCOc1cc2c(cc1C(C)=O)CCC(C(=O)O)O2` (stereo not given) registered an inhibition in vivo at 10 mg/kg of 11%. This compound came in with an inhibition in experiment [6] of 47%. Besides, the Inhibition in experiment [3] was found to be 10%.
The compound `CCCc1c(OCCCCCOc2cc3c(cc2C(C)=O)CC(C(=O)O)O3)ccc(C(C)=O)c1O` (stereo not given) registered an IC50 in experiment [5] of 0.04 % conc. Besides, 10 mg/kg produced 25% inhibition in vivo in experiment [1]. Further, the inhibition in experiment [6] was 12%. Also, in experiment [3], the Inhibition came out at 88%.
As for `CCCc1c(OCCCCCOc2cc3c(cc2C(C)=O)CCC(C(=O)NS(=O)(=O)c2ccccc2)O3)ccc(C(C)=O)c1O` (stereo not given), the IC50 in experiment [5] stood at 1 % conc; in experiment [2], 2 µM. Also, the inhibition in vivo at 10 mg/kg in experiment [1] came to 26%. For the same compound, the Inhibition in experiment [3] is 53%. In experiment [4], this compound registered an inhibition of 87%.
With `CCCc1c(OCCCCCOc2cc3c(cc2C(C)=O)CCC(CCCCC(=O)O)O3)ccc(C(C)=O)c1O` (stereo not given), in experiment [1], 10 mg/kg produced 10% inhibition in vivo. Further, the inhibition in experiment [4] was found to be 47%.
Regarding `O=S(=O)(Nc1cccc(OCc2ccc3ccccc3n2)c1)C(F)(F)F` [RITOLUKAST], in experiment [1], 10 mg/kg produced 61% inhibition in vivo. For the same compound, in experiment [7], the ED50 worked out at 4 mg/kg.
As to `CCCc1c(OCCCCCCc2cc3c(cc2C(C)=O)CCC(C(=O)O)O3)ccc(C(C)=O)c1O` (stereo not given), the IC50 in experiment [5] was 0.3 % conc. The compound also had an inhibition in vivo at 10 mg/kg in experiment [1] of 46%. The compound further yielded an inhibition in experiment [6] of 20%. Moreover, in experiment [3], the Inhibition was found to be 65%.
